Measured values from ChEMBL document CHEMBL1123757, “Selective thromboxane synthetase inhibitors and antihypertensive agents. New derivatives of 4-hydrazino-5H-pyridazino[4,5-b]indole, 4-hydrazinopyridazino[4,5-a]indole, and related compounds” (J Med Chem, 1987).

Tests used:
[1] = system: Rattus norvegicus; assay: Antihypertensive activity in spontaneously hypertensive rats (SHR) measured by percentage fall in arterial pressure (AP) at 25 mg/kg administered intraperitoneally at 24 h;No significance; assay type: functional, organism-based; parameters: dose 25 mg/kg; details: Artery
How it was run: (§1)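 Unanesthetized Okamoto-strain SHR, male and female, 8 weeks old, 300–350 g, systolic pressure ≥190 mmHg, heart rate 400–650 beats/min; five animals per dose. Given ip at 2.5 mL/kg, dissolved or suspended in normal saline or saline with 0.2% (carboxymethyl)cellulose and 1.0% Tween 80. Tail AP and CR recorded by mechanical transduction at set times; reported as percentage fall from control.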

[2] = system: Rattus norvegicus; assay: Antihypertensive activity in spontaneously hypertensive rats (SHR) measured by percentage fall in arterial pressure (AP) at 25 mg/kg administered intraperitoneally at 3 h; assay type: functional, Artery; details: route intraperitoneal; how it was run: as §1
[3] = system: Rattus norvegicus; assay: Antihypertensive activity in spontaneously hypertensive rats (SHR) measured by percentage fall in cardiac rhythm (CR) at 25 mg/kg administered intraperitoneally at 5 h; assay type: functional, Heart; details: route intraperitoneal
How it was run: (§2)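 Conscious SHR (Okamoto strain), 8 weeks old, male and female, 300–350 g, systolic BP ≥190 mmHg, CR 400–650 beats/min. Given ip or po at 2.5 mL/kg in normal saline or saline with 0.2% (carboxymethyl)cellulose and 1.0% Tween 80. Tail AP and CR recorded by mechanical transduction at 1, 3, 5 and 24 h, five animals per dose. Effect expressed as % fall versus control.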

[4] = system: Rattus norvegicus; assay: Antihypertensive activity in spontaneously hypertensive rats (SHR) measured by percentage fall in cardiac rhythm (CR) at 25 mg/kg administered intraperitoneally at 24 h;No significance; assay type: functional, organism-based; parameters: dose 25 mg/kg; details: Heart; how it was run: as §1
[5] = system: Rattus norvegicus; assay: Antihypertensive activity in spontaneously hypertensive rats (SHR) measured by percentage fall in arterial pressure (AP) at 25 mg/kg administered intraperitoneally at 5 h; assay type: functional, Artery; details: route intraperitoneal; how it was run: as §1
[6] = system: Rattus norvegicus; assay: Antihypertensive activity in spontaneously hypertensive rats (SHR) measured by percentage fall in cardiac rhythm (CR) at 25 mg/kg administered intraperitoneally at 3 h; assay type: functional, Heart; details: route intraperitoneal; how it was run: as §1
[7] = system: Rattus norvegicus; assay: Antihypertensive activity in spontaneously hypertensive rats (SHR) measured by percentage fall in arterial pressure (AP) at 25 mg/kg administered intraperitoneally at 1 h; assay type: functional, Artery; details: route intraperitoneal; how it was run: as §1
[8] = system: Rattus norvegicus; assay: Antihypertensive activity in spontaneously hypertensive rats (SHR) measured by percentage fall in arterial pressure (AP) at 25 mg/kg administered intraperitoneally at 24 h; assay type: functional, Artery; details: route intraperitoneal; how it was run: as §1
[9] = system: Rattus norvegicus; assay: Antihypertensive activity in spontaneously hypertensive rats (SHR) measured by percentage fall in cardiac rhythm (CR) at 25 mg/kg administered intraperitoneally at 1 h; assay type: functional, Heart; details: route intraperitoneal; how it was run: as §1
[10] = system: Rattus norvegicus; assay: Antihypertensive activity in spontaneously hypertensive rats (SHR) measured by percentage fall in cardiac rhythm (CR) at 25 mg/kg administered intraperitoneally at 1 h;No significance; assay type: functional, organism-based; parameters: dose 25 mg/kg; details: Heart; how it was run: as §1
[11] = system: Rattus norvegicus; assay: Antihypertensive activity in spontaneously hypertensive rats (SHR) measured by percentage fall in cardiac rhythm (CR) at 25 mg/kg administered intraperitoneally at 3 h;No significance; assay type: functional, organism-based; parameters: dose 25 mg/kg; details: Heart; how it was run: as §2
[12] = system: Rattus norvegicus; assay: Antihypertensive activity in spontaneously hypertensive rats (SHR) measured by percentage fall in cardiac rhythm (CR) at 25 mg/kg administered intraperitoneally at 5 h;No significance; assay type: functional, organism-based; parameters: dose 25 mg/kg; details: Heart; how it was run: as §2
[13] = system: Rattus norvegicus; assay: Antihypertensive activity in spontaneously hypertensive rats (SHR) measured by percentage fall in arterial pressure (AP) at 25 mg/kg administered intraperitoneally at 5 h;No significance; assay type: functional, organism-based; parameters: dose 25 mg/kg; details: Artery; how it was run: as §1
[14] = organism: Homo sapiens; assay: In vitro inhibition of platelet aggregation induced by ADP-II (PRP incubated for 5 minutes at 37 degree C) at 10e-5 M; No significance; assay type: functional
How it was run: (§3)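 Human venous blood anticoagulated with 3.8% sodium citrate (1:9). PRP from centrifugation at 800 rpm for 10 min at room temperature. Count adjusted with PPP to […]. Compound in saline with 10% ethylene glycol is added to PRP and incubated at 37 °C before the agonist. Agonists: ADP 2×10^-5 M, AA 0.6 mM, PGH2 2.8 μM, adrenaline 0.6 μM. Born absorbance aggregometry; n = 5.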

[15] = organism: Homo sapiens; assay: In vitro inhibition of platelet aggregation induced by […] (PRP incubated for 5 minutes at 37 degree C) at 10e-5 M; No significance; assay type: functional
[16] = organism: Homo sapiens; assay: In vitro inhibition of platelet aggregation induced by AA (PRP incubated for 60 minutes at 37 degree C) at 10e-5 M; No significance; assay type: functional; how it was run: as §3
[17] = organism: Homo sapiens; assay: In vitro inhibition of platelet aggregation induced by ADP-II (PRP incubated for 60 minutes at 37 degree C) at 10e-5 M; assay type: functional; details: 1 h; how it was run: as §3
[18] = system: Rattus norvegicus; assay: Antihypertensive activity in spontaneously hypertensive rats (SHR) measured by percentage fall in cardiac rhythm (CR) at 25 mg/kg administered intraperitoneally at 24 h; assay type: functional, Heart; details: route intraperitoneal; how it was run: as §1
[19] = system: Rattus norvegicus; assay: Antihypertensive activity in spontaneously hypertensive rats (SHR) measured by percentage fall in cardiac rhythm (CR) at 1 mg/kg administered intraperitoneally at 24 h; assay type: functional, Heart; details: route intraperitoneal; how it was run: as §1
[20] = system: Rattus norvegicus; assay: Antihypertensive activity in spontaneously hypertensive rats (SHR) measured by percentage fall in cardiac rhythm (CR) at 5 mg/kg administered intraperitoneally at 3 h; assay type: functional, Heart; details: route intraperitoneal; how it was run: as §2
[21] = system: Rattus norvegicus; assay: Antihypertensive activity in spontaneously hypertensive rats (SHR) measured by percentage fall in arterial pressure (AP) at 25 mg/kg administered perorally at 24 h; assay type: functional, Artery; details: route oral
How it was run: (§4)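 Oral dosing at 2.5 mL/kg to unanesthetized male and female Okamoto-strain SHR (8 weeks old, 300–350 g, systolic pressure ≥190 mmHg, heart rate 400–650 beats/min), five per dose. Vehicle was normal saline or saline with 0.2% (carboxymethyl)cellulose and 1.0% Tween 80. AP measured on the tail by mechanical transduction at set times; expressed as percentage fall from control.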

[22] = system: Rattus norvegicus; assay: Antihypertensive activity in spontaneously hypertensive rats (SHR) measured by percentage fall in arterial pressure (AP) at 5 mg/kg administered intraperitoneally at 3 h; assay type: functional, Artery; details: route intraperitoneal; how it was run: as §1
[23] = system: Rattus norvegicus; assay: Antihypertensive activity in spontaneously hypertensive rats (SHR) measured by percentage fall in arterial pressure (AP) at 5 mg/kg administered intraperitoneally at 5 h; assay type: functional, Artery; details: route intraperitoneal; how it was run: as §1
[24] = system: Rattus norvegicus; assay: Antihypertensive activity in spontaneously hypertensive rats (SHR) measured by percentage fall in cardiac rhythm (CR) at 25 mg/kg administered perorally at 3 h; assay type: functional, Heart; details: route oral; how it was run: as §2
[25] = system: Rattus norvegicus; assay: Antihypertensive activity in spontaneously hypertensive rats (SHR) measured by percentage fall in arterial pressure (AP) at 5 mg/kg administered intraperitoneally at 24 h; assay type: functional, Artery; details: route intraperitoneal; how it was run: as §1
[26] = system: Rattus norvegicus; assay: Antihypertensive activity in spontaneously hypertensive rats (SHR) measured by percentage fall in arterial pressure (AP) at 25 mg/kg administered perorally at 3 h; assay type: functional, Artery; details: route oral; how it was run: as §4
[27] = system: Rattus norvegicus; assay: Antihypertensive activity in spontaneously hypertensive rats (SHR) measured by percentage fall in cardiac rhythm (CR) at 1 mg/kg administered intraperitoneally at 5 h; assay type: functional, Heart; details: route intraperitoneal; how it was run: as §1
[28] = system: Rattus norvegicus; assay: Antihypertensive activity in spontaneously hypertensive rats (SHR) measured by percentage fall in cardiac rhythm (CR) at 1 mg/kg administered intraperitoneally at 3 h; assay type: functional, Heart; details: route intraperitoneal; how it was run: as §1
[29] = system: Rattus norvegicus; assay: Antihypertensive activity in spontaneously hypertensive rats (SHR) measured by percentage fall in arterial pressure (AP) at 25 mg/kg administered perorally at 5 h; assay type: functional, Artery; details: route oral; how it was run: as §4

With COc1ccc2[nH]c3c(cnn4c(C)nnc34)c2c1 the “Decrease in AP” value [1] was “No significant values”, the “Decrease in AP” value [2] was 10% and the “Decrease in CR” value [3] was 7%. For the same molecule, the “Decrease in CR” value [4] was “No significant values”, the “Decrease in AP” value [5] was 8% and the “Decrease in CR” value [6] was -5%.

With CCOc1ccc2[nH]c3c(NN)nncc3c2c1 the “Decrease in AP” value [7] was 29%, the “Decrease in AP” value [2] was 28% and the “Decrease in CR” value [3] was -9%. For the same molecule, the “Decrease in AP” value [5] was 24%, the “Decrease in AP” value [8] was 5% and the “Decrease in CR” value [6] was -11%. The “Decrease in CR” value [9] was -20%.

CCOc1ccc2[nH]c3c(S)nncc3c2c1 was tested, and the “Decrease in AP” value [7] was 10%, the “Decrease in AP” value [1] was “No significant values” and the “Decrease in AP” value [2] was 5%. For the same molecule, the “Decrease in CR” value [10] was “No significant values”, the “Decrease in CR” value [11] was “No significant values” and the “Decrease in CR” value [4] was “No significant values”. For the same molecule, the “Decrease in CR” value [12] was “No significant values” and the “Decrease in AP” value [13] was “No significant values”.

For COc1ccc2c(c1)cc1c(S)nncn12, the inhibition [14] was “No significant values”, the inhibition [15] was “No significant values” and the inhibition [16] was “No significant values”. It also gave an inhibition at 10 µM [17] of 100%.

In the case of COc1ccc2c(c1)cc1c(NN)nncn12.Cl, the “Decrease in AP” value [7] is reported as 9%.

Cl.NNc1[nH]ncc2c3cc(OCc4ccccc4)ccc3nc1-2 was tested, and the “Decrease in AP” value [7] was 18%, the “Decrease in AP” value [2] was 33% and the “Decrease in CR” value [3] was -15%. For the same molecule, the “Decrease in CR” value [18] was -16%, the “Decrease in AP” value [5] was 28% and the “Decrease in AP” value [8] was 9%. The “Decrease in CR” value [6] was -13% and the “Decrease in CR” value [9] was -7%.

In the case of COc1ccc2c(c1)cc1c(O)nncn12, the inhibition [14] is reported as “No significant values”, the inhibition [15] is reported as “No significant values” and the inhibition [16] is reported as “No significant values”. For the same molecule, the inhibition at 10 µM [17] was 100%.

For NNc1[nH]ncc2c3cc(OCc4ccccc4)ccc3nc1-2, the “Decrease in CR” value [19] was 9%, the “Decrease in CR” value [20] was 16% and the “Decrease in AP” value [2] was 12%. The “Decrease in AP” value [21] was 5%, the “Decrease in AP” value [22] was 5% and the “Decrease in CR” value [3] was 20%. For the same molecule, the “Decrease in AP” value [23] was 13%, the “Decrease in CR” value [18] was 7% and the “Decrease in CR” value [24] was 21%. The “Decrease in AP” value [5] was 13%, the “Decrease in AP” value [8] was 7% and the “Decrease in CR” value [6] was 15%. The “Decrease in AP” value [25] was 7%, the “Decrease in AP” value [26] was 6% and the “Decrease in CR” value [27] was 6%. For the same molecule, the “Decrease in CR” value [28] was 8% and the “Decrease in AP” value [29] was 10%.

For COc1ccc2[nH]c3c(cnn4nnnc34)c2c1, the “Decrease in AP” value [2] was 12%, the “Decrease in CR” value [11] was “No significant values” and the “Decrease in CR” value [4] was “No significant values”. The “Decrease in AP” value [5] was 8%, the “Decrease in AP” value [8] was 6% and the “Decrease in CR” value [12] was “No significant values”.
